One data set deals with Monocyte. Description: Cytotoxicity against human monocytes assessed as reduction in LDH release at 1 to 10 uM after 2 to 24 hrs by CytoTox96 nonradioactive assay. The format is cell-based. As to conditions: dose lower 1 µM, time lower 2 hrs, dose upper 10 µM, time upper 24 hrs. In a few lines:
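Monocytes at 4 × 10^5/mL in monocyte medium treated 2 or 24 h at 37 °C, 5% CO2, with 0.1% DMSO vehicle. LDH release measured by CytoTox 96 kit, with Triton X-100 (0.8%) defining maximum release.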
(In general: LDH in the medium is a marker of cell lysis.)

A further data set concerns Mus musculus. Description: Antiinflammatory activity in zymosan-induced CD-1 mouse peritonitis model assessed as reduction in LTC4 level at 3 mg/kg, po preincubated with compound for 60 mins followed by zymosan addition and measured after 30 mins by ELISA. As to conditions: time 90.0 min. The format is functional, organism-based. The gist of the method:
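Oral dosing at 3 mg/kg in zymosan-induced peritonitis; mice killed 30 min after zymosan; LTC4 in peritoneal exudate measured by ELISA; two-tailed unpaired t-test of log data.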
(In general: ELISA stands for enzyme-linked immunosorbent assay.)

Activity calls are given as the source filed them. No cut-off for these calls is given here.

`Cc1c(C)c2c(c(C)c1O)CC[C@@](C)(CCCC(C)CCCC(C)CCCC(C)C(=O)O)O2` (some centres not stated): in the data set with Monocyte, the Activity result was “Non-Toxic”.

Take `CC(c1cc2ccccc2s1)N(O)C(N)=O` (configuration not stated): the outcome in the data set on Mus musculus was inactive.

The values above are taken from ChEMBL document CHEMBL4834471 (J Med Chem, 2021).
